Test results published in ChEMBL document CHEMBL1629530, “1,5-Benzoxazepines vs 1,5-benzodiazepines. one-pot microwave-assisted synthesis and evaluation for antioxidant activity and lipid peroxidation inhibition” (J Med Chem, 2010).
Calls of active or inactive are those of the source. The calls are words filed in the database; no cut-off is given here.

How the values were obtained:
[1] = Inhibition of AAPH-induced linoleic acid lipid peroxidation; type: physicochemical
Procedure, shortened: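 Linoleic acid sodium salt (10 μL of 16 mM) in 0.05 M phosphate buffer pH 7.4, prethermostated at 37 °C. Oxidation started under air at 37 °C with 50 μL of 40 mM AAPH, compounds in DMSO. Conjugated diene hydroperoxide formation followed as rising absorbance at 234 nm; result given as IC50. At least triplicate.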

[2] = tested on: Radical scavenging activity; test: Antioxidant activity assessed as DPPH radical scavenging activity at 100 uM after 60 mins; type: functional
Procedure, shortened: (§1)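 DPPH 0.05 mM in absolute ethanol mixed with an equal volume of compound in DMSO (final 50 and 100 μM). Shaken vigorously, then left to stand 20 or 60 min. At least triplicate; absorbance SD under 10% of mean.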

[3] = tested on: Radical scavenging activity; test: Antioxidant activity assessed as DPPH radical scavenging activity at 50 uM after 20 mins; type: functional; procedure, shortened: as §1
Glycine max = test: Inhibition of soybean lipoxygenase at 100 uM by UV absorbance based assay
Procedure, shortened: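 Soybean LOX (1 × 10^-4 w/v in saline, diluted 1:9 with saline) incubated at room temperature with sodium linoleate and compound in DMSO (100 μM). Conversion to 13-hydroperoxylinoleic acid recorded at 234 nm against a standard inhibitor. At least triplicate.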

[4] = tested on: Radical scavenging activity; test: Antioxidant activity assessed as DPPH radical scavenging activity at 100 uM after 20 mins; type: functional; procedure, shortened: as §1
[5] = tested on: Radical scavenging activity; test: Antioxidant activity assessed as DPPH radical scavenging activity at 50 uM after 60 mins; type: functional; procedure, shortened: as §1
Rattus norvegicus [6] = test: Antiinflammatory activity in Fisher 344 rat assessed as inhibition of carrageenan-induced paw edema at 0.01 mmol/kg, ip administered simultaneously with carrageenan; type: functional; settings: Fisher 344, ip
Procedure, shortened: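 Edema induced by intradermal injection of 0.1 mL 2% carrageenin in water into right hind paw of Fisher 344 rats (150-200 g), both sexes, pregnant females excluded, fasted during experiment; 6-15 animals per group. Compound suspended in water with a few drops of Tween 80, given ip. Rats euthanized 3.5 h later. Injected minus uninjected paw weight compared with water-treated controls as % inhibition; mean of two experiments.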

Rattus norvegicus [7] = test: Toxicity in Fisher 344 rat carrageenan-induced inflammation model at 0.2 mmol/kg, ip administered simultaneously with carrageenan; type: organism-based; settings: in vivo

Row | IC50 [1] [µM] | inhibition (Glycine max) | Compound | Activity [2] [%] | Activity [3] [%] | Activity [4] [%] | Activity [5] [%] | inhibition in vivo at 10 µmol/kg (Rattus norvegicus [6]) [%] | Activity (Rattus norvegicus [7])
1 | 70 | 98% | CC1=Nc2c(N)cccc2OC(C)(C)C1 | 86 | 87 | 86 | 88 |  | 
2 | 45 | 6% | CC1(C)CC(c2ccccc2)=Nc2ccccc2N1 | 14 |  | 15 |  |  | 
3 | 50 | 28% | CC1(c2ccccc2)CC(c2ccccc2)=Nc2c(O)cccc2N1 (stereo not drawn) | 29 |  | 30 |  |  | 
4 | 46 | 3% | COc1ccccc1C1=Nc2c(O)cccc2NC(C)(c2ccccc2OC)C1 (stereo not drawn) | 36 |  | 36 |  |  | 
5 |  | 84% | CC(Cc1ccc(O)c(O)c1)C(C)Cc1ccc(O)c(O)c1 (stereo not drawn) | 96 |  | 93 |  |  | 
6 | 46 | inactive | CC1(c2cccc([N+](=O)[O-])c2)CC(c2cccc([N+](=O)[O-])c2)=Nc2c(O)cccc2N1 (stereo not drawn) | 32 |  | 32 |  |  | 
7 | 50 | 3% | Cc1ccc(NC(=O)Oc2cccc3c2N=C(c2ccccc2)CC(C)(c2ccccc2)N3)cc1 (stereo not drawn) | 9 |  | 10 |  |  | 
8 | 2.5 | inactive | CC1(c2ccc(Cl)cc2)CC(c2ccc(Cl)cc2)=Nc2c(O)cccc2N1 (stereo not drawn) | 53 |  | 54 |  | 35 | Non-toxic
9 | 60 | 37% | COc1cccc(C2=Nc3c(O)cccc3NC(C)(c3cccc(OC)c3)C2)c1 (stereo not drawn) | 27 |  | 27 |  |  | 
10 | 77 | inactive | CC1=Nc2c(O)cccc2NC(C)(C)C1 | 65 | 44 | 66 | 67 |  | 
11 | 47.5 | inactive | CC1(c2ccc(Cl)cc2)CC(c2ccc(Cl)cc2)=Nc2c(N)cccc2O1 (stereo not drawn) | 86 | 87 | 86 | 86 |  | 
12 |  |  | COc1ccc2c(c1)c(CC(=O)O)c(C)n2C(=O)c1ccc(Cl)cc1 [INDOMETHACIN] |  |  |  |  | 47 | 
13 | 63 |  | Cc1c(C)c2c(c(C)c1O)CCC(C)(C(=O)O)O2 (stereo not drawn) [TROLOX] |  |  |  |  |  | 
